Reference: ChEMBL document CHEMBL4627348, “Synthesis of (1,3,4-thiadiazol-2-yl)-acrylamide derivatives as potential antitumor agents against acute leukemia cells” (Bioorg Med Chem Lett, 2020)
The source made the active and inactive calls. The calls are words filed in the database; no cut-off is given here.

How the values were obtained:
[1] = Cytotoxicity against HEK293T cells assessed as growth inhibition at 20 uM after 48 hrs by CCK8 assay relative to control; type: cell-based, HEK-293T; details: human, HEK293T cells; read-out: GI
Method in brief: (§1)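 Single-dose screen at 20 μM in RS4;11 (human ALL), HL-60 (human promyelocytic leukemia) and HEK293T (normal-cell model). Cells exposed 48 h, viability read by CCK-8, growth inhibition ratio expressed relative to control.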

HL-60 [2] = test: Antiproliferative activity against human HL60 cells assessed as growth inhibition at 20 uM after 48 hrs by CCK-8 assay relative to control; type: functional; details: for inhibition of growth at 20 µM: HL-60, 48 h, read-out: GI; method in brief: as §1
RS4-11 [3] = test: Antiproliferative activity against human RS4:11 cells assessed as growth inhibition at 20 uM after 48 hrs by CCK-8 assay relative to control; type: functional; details: for inhibition of growth at 20 µM: RS4-11, 48 h, read-out: GI; method in brief: as §1
HEK-293T = test: Cytotoxicity against human HEK293T cells assessed as growth inhibition after 48 hrs by CCK8 assay; type: cell-based
RS4-11 [4] = test: Antiproliferative activity against human RS4:11 cells assessed as growth inhibition after 48 hrs by CCK-8 assay; type: functional, cell-based; details: RS4-11, 48 h
HL-60 [5] = test: Antiproliferative activity against human HL60 cells assessed as growth inhibition after 48 hrs by CCK-8 assay; type: functional, cell-based; details: HL-60, 48 h

IC50 (RS4-11 [4])	IC50 (HL-60 [5])	Structure (SMILES)	inhibition at 48 h, 20 µM [1]	inhibition of growth at 20 µM (HL-60 [2])	inhibition of growth at 20 µM (RS4-11 [3])	IC50 (HEK-293T)	growth inhibition (GI) (HL-60 [2])	growth inhibition (GI) (RS4-11 [3])
		Cc1ccc(Cc2nnc(NC(=O)/C(C#N)=C/c3ccccc3OS(=O)(=O)c3ccc(Cl)cc3)s2)cc1	8%	38%	72%			
		Cc1ccc(S(=O)(=O)Oc2ccccc2/C=C(\C#N)C(=O)Nc2nnc(Cc3ccccc3)s2)cc1	15%	16%	69%			
		N#C/C(=C\c1ccccc1OS(=O)(=O)c1ccc(F)cc1)C(=O)Nc1nnc(Cc2ccccc2)s1	6%	22%	69%			
1.36 µM	4.7 µM	COc1ccc(S(=O)(=O)Oc2ccccc2/C=C(\C#N)C(=O)Nc2nnc(Cc3cccc4ccccc34)s2)cc1	29%	98%	78%	> 50 µM		
		N#C/C(=C\c1ccccc1OS(=O)(=O)c1ccc([N+](=O)[O-])cc1)C(=O)Nc1nnc(Cc2ccc(Cl)cc2)s1	19%	34%	66%			
3.67 µM	10.9 µM	COc1ccc(Cc2nnc(NC(=O)/C(C#N)=C/c3ccccc3OS(=O)(=O)c3ccc([N+](=O)[O-])cc3)s2)cc1	17%	51%	70%	> 50 µM		
		N#C/C(=C\c1cccc(NS(=O)(=O)c2ccc(F)cc2)c1)C(=O)Nc1nnc(-c2cccs2)s1	29%		22%		inactive	
		Cc1ccc(Cc2nnc(NC(=O)/C(C#N)=C/c3ccccc3OS(=O)(=O)c3ccc(F)cc3)s2)cc1	11%	11%	73%			
		Cc1ccc(Cc2nnc(NC(=O)/C(C#N)=C/c3ccccc3OS(=O)(=O)c3ccccc3[N+](=O)[O-])s2)cc1	6%	33%				inactive
		CS(=O)(=O)Oc1ccc(/C=C(\C#N)C(=O)Nc2nnc(-c3cccs3)s2)cc1	19%		13%		inactive	
		N#C/C(=C\c1ccccc1OS(=O)(=O)c1ccccc1[N+](=O)[O-])C(=O)Nc1nnc(Cc2ccc(F)cc2)s1	6%	35%	61%			
		N#C/C(=C\c1ccccc1OS(=O)(=O)c1ccc(Cl)cc1)C(=O)Nc1nnc(Cc2cccc(F)c2)s1	29%	42%	71%			
		Cc1nnc(NC(=O)/C(C#N)=C/c2cccc(OS(C)(=O)=O)c2)s1	20%	20%	33%			
		N#C/C(=C\c1ccccc1OS(=O)(=O)c1ccccc1[N+](=O)[O-])C(=O)Nc1nnc(Cc2ccccc2)s1	10%	12%	71%			
> 20 µM	8.37 µM	COc1ccc(S(=O)(=O)Nc2cccc(/C=C(\C#N)C(=O)Nc3nnc(-c4cccs4)s3)c2)cc1	21%	77%	40%	> 20 µM		
		Cc1ccc(S(=O)(=O)Oc2ccccc2/C=C(\C#N)C(=O)Nc2nnc(Cc3cccc4ccccc34)s2)cc1	23%	19%	73%			
> 20 µM	5.78 µM	Cc1ccc(S(=O)(=O)Oc2cccc(/C=C(\C#N)C(=O)Nc3nnc(C)s3)c2)cc1	27%	71%	28%	> 50 µM		
		Cc1ccc(S(=O)(=O)Oc2cccc(/C=C(\C#N)C(=O)Nc3nnc(-c4ccccc4)s3)c2)cc1	52%	63%	35%			
		N#C/C(=C\c1ccccc1OS(=O)(=O)c1ccc(Cl)cc1)C(=O)Nc1nnc(Cc2ccc(Cl)cc2)s1	14%	15%	64%			
		N#C/C(=C\c1ccccc1OS(=O)(=O)c1ccccc1[N+](=O)[O-])C(=O)Nc1nnc(Cc2ccc(Cl)cc2)s1	20%	19%	65%			
10.5 µM	17.5 µM	N#C/C(=C\c1ccccc1OS(=O)(=O)c1ccc(C(F)(F)F)cc1)C(=O)Nc1nnc(-c2cccs2)s1	57%	55%	58%	12.3 µM		
4.75 µM	5.23 µM	COc1ccc(S(=O)(=O)Oc2ccccc2/C=C(\C#N)C(=O)Nc2nnc(-c3cccs3)s2)cc1	40%	67%	76%	> 20 µM		
